From ChEMBL document CHEMBL4368887, “Synthesis and X-ray study of dispiro 8-nitroquinolone analogues and their cytotoxic properties against human cervical cancer HeLa cells” (Medchemcomm, 2019)
Active and inactive are the calls of the source. No cut-off for these calls is given here.

Experiments:
[1] = system: HeLa; test: Cytotoxicity against human HeLa cells after 72 hrs by MTT assay; format: functional, cell-based
Summary of the method: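 HeLa cells in DMEM with 4 mM L-glutamine, penicillin, streptomycin and 10% FBS. Seeded at 4000 cells/well, settled 24 h, then given serially diluted compound for 72 h at 37°C in 5% CO2. MTT in IMDM for 4 h, acidified ethanol lysis 15 min, A570 with 690 nm background. IC50 is 50% absorbance of untreated wells; three experiments in triplicate.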

[2] = system: HeLa; test: Induction of morphological changes in human HeLa cells assessed as swollen cells at IC50 after 24 hrs by phase contrast microscopic analysis; format: functional, cell-based
Summary of the method: (§1)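 HeLa cells in DMEM with 10% FBS at 37°C, 5% CO2. […] Morphology compared with untreated cells under phase contrast microscope.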

[3] = system: HeLa; test: Induction of morphological changes in human HeLa cells assessed as detached cells at IC50 after 24 hrs by phase contrast microscopic analysis; format: functional, cell-based; summary of the method: as §1
[4] = system: HeLa; test: Induction of morphological changes in human HeLa cells assessed as disintegrated membrane at IC50 after 24 hrs by phase contrast microscopic analysis; format: functional, cell-based; summary of the method: as §1
[5] = system: HeLa; test: Induction of morphological changes in human HeLa cells assessed as rounded cells at IC50 after 24 hrs by phase contrast microscopic analysis; format: functional, cell-based; summary of the method: as §1
[6] = system: HeLa; test: Induction of morphological changes in human HeLa cells assessed as cell shrinkage at IC50 after 24 hrs by phase contrast microscopic analysis; format: functional, cell-based; summary of the method: as §1
[7] = Induction of hemolysis in human erythrocytes at IC50 by standard optical density assay relative to control; format: cell-based, Erythrocyte; settings: read-out: Activity
Summary of the method: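 Donor blood diluted in saline; RBCs spun down at 3000 rpm for 10 min and washed three times. Mixed with compound at a range of concentrations and incubated at 37°C in 5% CO2. Spun at 3000 rpm for 5 min, supernatant OD read at 570 nm. Hemolysis % calculated against saline (0%) and distilled water (100%) controls.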

[8] = system: HeLa; test: Induction of ROS generation in human HeLa cells at IC50 after 3 hrs by DCFH-DA dye-based flow cytometric analysis; format: functional, cell-based
Summary of the method: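 Harvested, washed twice in PBS, then 5 µM DCFH-DA (final) in DMEM for 10 min at 37°C. Flow cytometry at ex 485 / em 530 nm on 20000 cells per sample. Output is % of cells with DCF green fluorescence.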

[9] = system: HeLa; test: Induction of apoptosis in human HeLa cells assessed as cytoplasmic shrinkage at IC50 by DAPI staining-based fluorescence microscopic analysis; format: functional, cell-based
Summary of the method: (§2)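 Cells at 1×10^5 per coverslip exposed at IC50 concentration. Fixed in methanol:acetic acid 3:1 v/v, stained with DAPI 5 µg/mL for 20 min. Nuclear morphology viewed by fluorescence microscopy with a […].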

[10] = system: HeLa; test: Induction of apoptosis in human HeLa cells assessed as nuclear shrinkage at IC50 by DAPI staining-based fluorescence microscopic analysis; format: functional, cell-based; summary of the method: as §2
[11] = system: HeLa; test: Induction of apoptosis in human HeLa cells assessed as chromatin condensation at IC50 by DAPI staining-based fluorescence microscopic analysis; format: functional, cell-based; summary of the method: as §2
[12] = system: HeLa; test: Induction of apoptosis in human HeLa cells assessed as apoptotic body formation at IC50 by DAPI staining-based fluorescence microscopic analysis; format: functional, cell-based; summary of the method: as §2
[13] = system: HeLa; test: Induction of apoptosis in human HeLa cells at IC50 after 48 hrs by Annexin V-FITC/propidium iodide staining based flow cytometric analysis (reference value: 100%); format: functional
[14] = system: HeLa; test: Induction of apoptosis in human HeLa cells assessed as increase in caspase3 levels at IC50 after 24 hrs by Western blot analysis; format: functional, cell-based
Summary of the method: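 Extracts of treated cells quantified by Bradford assay. 50 μg protein run on 12% SDS-PAGE and transferred to nitrocellulose. Blocked in 5% skim milk in PBS for 1 h at room temperature, primary antibody overnight, goat anti-mouse 1:2000. Three independent experiments in triplicate.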

[15] = system: HeLa; test: Induction of apoptosis in human HeLa cells assessed as viable cells level at IC50 after 48 hrs by Annexin V-FITC/propidium iodide staining based flow cytometric analysis (reference value: 77.09%); format: functional
[16] = system: HeLa; test: Induction of apoptosis in human HeLa cells assessed as early apoptotic cells level at IC50 after 48 hrs by Annexin V-FITC/propidium iodide staining based flow cytometric analysis (reference value: 0%); format: functional
[17] = system: HeLa; test: Induction of apoptosis in human HeLa cells assessed as late apoptotic cells level at IC50 after 48 hrs by Annexin V-FITC/propidium iodide staining based flow cytometric analysis (reference value: %); format: functional
[18] = system: HeLa; test: Induction of apoptosis in human HeLa cells assessed as necrotic cells level at IC50 after 48 hrs by Annexin V-FITC/propidium iodide staining based flow cytometric analysis (reference value: %); format: functional

SMILES | Activity [1] | IC50 [1] [µM] | Activity [2] | Activity [3] | Activity [4] | Activity [5] | Activity [6] | hemolysis [7] [%] | Activity [8] | Activity [9] | Activity [10] | Activity [11] | Activity [12] | Activity [13] [%] | Activity [14] | Activity [15] [%] | Activity [16] [%] | Activity [17] [%] | Activity [18] [%]
O=C1c2cccc([N+](=O)[O-])c2NC[C@@]12[C@H](c1ccc(F)cc1)[C@@H](c1ccccc1)N[C@]21C(=O)Nc2ccc(Cl)cc21 | Dose-dependent effect | 27 |  |  |  |  |  |  |  |  |  |  |  |  |  |  |  |  | 
COc1ccc([C@@H]2[C@@H](c3ccccc3)N[C@]3(C(=O)Nc4ccc(F)cc43)[C@]23CNc2c(cccc2[N+](=O)[O-])C3=O)cc1 | Dose-dependent effect | 24 |  |  |  |  |  |  |  |  |  |  |  |  |  |  |  |  | 
COc1ccc([C@@H]2[C@@H](c3ccccc3)N[C@]3(C(=O)Nc4ccc(Cl)cc43)[C@]23CNc2c(cccc2[N+](=O)[O-])C3=O)cc1 | Dose-dependent effect | 16 | Active | Active | Active | Active | Active | < 7 | Active | Active | Active | Active | Active | 95.68 | Active | 2.44 | 85.33 | 1.42 | 0
O=C1c2cccc([N+](=O)[O-])c2NC[C@@]12[C@H](c1ccc(Br)cc1)[C@@H](c1ccccc1)N[C@]21C(=O)Nc2ccc(F)cc21 | Dose-dependent effect | 26 |  |  |  |  |  |  |  |  |  |  |  |  |  |  |  |  | 
COc1ccc([C@@H]2[C@@H](c3ccccc3)N[C@]3(C(=O)Nc4ccc(Br)cc43)[C@]23CNc2c(cccc2[N+](=O)[O-])C3=O)cc1 | Dose-dependent effect | 19 | Active | Active | Active | Active | Active | < 7 | Active | Active | Active | Active | Active |  |  |  |  |  | 
O=C1c2cccc([N+](=O)[O-])c2NC[C@@]12[C@H](c1ccc(Br)cc1)[C@@H](c1ccccc1)N[C@]21C(=O)Nc2ccc(Br)cc21 | Dose-dependent effect | 25 |  |  |  |  |  |  |  |  |  |  |  |  |  |  |  |  | 
O=C1c2cccc([N+](=O)[O-])c2NC[C@@]12[C@H](c1ccc(F)cc1)[C@@H](c1ccccc1)N[C@]21C(=O)Nc2ccc(F)cc21 | Dose-dependent effect | 20 |  |  |  |  |  |  |  |  |  |  |  |  |  |  |  |  | 
O=C1c2cccc([N+](=O)[O-])c2NC[C@@]12[C@H](c1ccc(F)cc1)[C@@H](c1ccccc1)N[C@]21C(=O)Nc2ccc(Br)cc21 | Dose-dependent effect | 26 |  |  |  |  |  |  |  |  |  |  |  |  |  |  |  |  | 
COc1cccc2c1C(=O)c1c(O)c3c(c(O)c1C2=O)C[C@@](O)(C(=O)CO)C[C@@H]3O[C@H]1C[C@H](N)[C@H](O)[C@H](C)O1 [DOXORUBICIN] | Dose-dependent effect | 14 |  |  |  |  |  |  |  |  |  |  |  |  |  |  |  |  | 
O=C1c2cccc([N+](=O)[O-])c2NC[C@@]12[C@H](c1ccc(Cl)cc1)[C@@H](c1ccccc1)N[C@]21C(=O)Nc2ccc(Cl)cc21 | Dose-dependent effect | 18 | Active | Active | Active | Active | Active | < 7 | Active | Active | Active | Active | Active |  |  |  |  |  | 
O=C1c2cccc([N+](=O)[O-])c2NC[C@@]12[C@H](c1ccc(Cl)cc1)[C@@H](c1ccccc1)N[C@]21C(=O)Nc2ccc(Br)cc21 | Dose-dependent effect | 23 | Active | Active | Active | Active | Active | < 7 | Active | Active | Active | Active | Active |  |  |  |  |  | 
O=C1c2cccc([N+](=O)[O-])c2NC[C@@]12[C@H](c1ccc(Cl)cc1)[C@@H](c1ccccc1)N[C@]21C(=O)Nc2ccc(F)cc21 | Dose-dependent effect | 25 |  |  |  |  |  |  |  |  |  |  |  |  |  |  |  |  | 
O=C1c2cccc([N+](=O)[O-])c2NC[C@@]12[C@H](c1ccc(Br)cc1)[C@@H](c1ccccc1)N[C@]21C(=O)Nc2ccc(Cl)cc21 | Dose-dependent effect | 21 | Active | Active | Active | Active | Active | < 7 | Active | Active | Active | Active | Active |  |  |  |  |  | 
